Screens (PubChem BioAssay)
Diaph act CS: diaphorase activation or chemical reduction counter-screen. actives 0.005% (n = 190,000). activation factor at 20 µM. Diaphorase/resazurin coupled assay, resorufin fluorescence, 16 min; stronger effect = higher value; 1 = vehicle wells, 0 = NADH-free wells. AID 1229;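 active = diaphorase activity raised at least twofold by the compound at 20 µM; inactive = activation factor below 2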
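Material: Purified diaphorase enzyme from Clostridium kluyveri | Buffer or medium: 50 mM HEPES pH 7.4 with 4.542 mM MgCl2, 0.005% Tween 20 | Times: 16 min enzyme reaction, ambient temperature | Signal: Red resorufin fluorescence at 544/590 nm excitation/emission | Measure: Increased resorufin signal from activators or reducing compounds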
Cl transport mod: KCC2 (human) Cl- transport modulation. actives 2.2% (n = 190,000). AID 1456. B-score of Tl+ flux slope (higher = more flux/activation; lower = inhibition) at 10 µM. KCC2 cells, thallium flux FluoZin-2 fluorescence. Q9H2X9;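 active = thallium flux slope and its plate-corrected score both differing from the plate sample mean at a set confidence after two filtering rounds, in either direction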;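 also: slope of fluorescence scaled to starting intensity during 10 to 20 s after thallium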
Target sequence (Q9H2X9 whole entry, looked up): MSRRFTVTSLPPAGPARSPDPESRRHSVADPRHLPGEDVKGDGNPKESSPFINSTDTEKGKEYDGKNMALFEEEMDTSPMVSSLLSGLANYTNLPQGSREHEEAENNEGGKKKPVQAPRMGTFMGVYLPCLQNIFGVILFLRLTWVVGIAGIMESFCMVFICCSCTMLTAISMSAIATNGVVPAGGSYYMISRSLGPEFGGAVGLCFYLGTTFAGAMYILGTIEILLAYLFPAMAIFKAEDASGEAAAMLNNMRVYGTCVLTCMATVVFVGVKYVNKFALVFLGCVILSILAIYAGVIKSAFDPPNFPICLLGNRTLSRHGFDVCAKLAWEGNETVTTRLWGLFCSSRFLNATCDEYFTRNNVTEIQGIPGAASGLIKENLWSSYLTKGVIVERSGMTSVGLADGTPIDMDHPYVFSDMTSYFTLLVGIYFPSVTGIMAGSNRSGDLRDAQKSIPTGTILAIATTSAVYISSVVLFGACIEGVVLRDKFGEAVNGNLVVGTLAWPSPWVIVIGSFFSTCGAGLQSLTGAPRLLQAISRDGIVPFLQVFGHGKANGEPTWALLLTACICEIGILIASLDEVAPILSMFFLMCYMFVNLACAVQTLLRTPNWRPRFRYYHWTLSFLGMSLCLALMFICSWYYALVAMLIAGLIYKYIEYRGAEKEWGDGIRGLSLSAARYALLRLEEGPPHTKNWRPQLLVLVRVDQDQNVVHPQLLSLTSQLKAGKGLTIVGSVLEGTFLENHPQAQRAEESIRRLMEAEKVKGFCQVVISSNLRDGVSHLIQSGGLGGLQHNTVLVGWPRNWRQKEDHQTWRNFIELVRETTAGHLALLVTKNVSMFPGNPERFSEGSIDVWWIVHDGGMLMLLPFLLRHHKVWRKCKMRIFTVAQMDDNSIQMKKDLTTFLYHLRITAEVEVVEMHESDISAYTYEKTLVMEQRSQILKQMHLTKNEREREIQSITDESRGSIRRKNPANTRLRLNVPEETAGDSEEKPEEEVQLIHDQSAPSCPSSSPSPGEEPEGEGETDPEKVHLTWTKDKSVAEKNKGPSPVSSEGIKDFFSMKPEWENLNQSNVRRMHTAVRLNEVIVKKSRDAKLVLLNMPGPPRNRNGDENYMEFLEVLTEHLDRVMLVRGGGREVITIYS
WT yeast gro inh: growth inhibition of WT yeast, mitochondrial fusion screen; inhibition, % at 10 µM; actives 2.1% (n = 190,000); mitochondrial fusion phenotypic screen, WT strain; in the data active = inhibition above about 58%; tested in S. cerevisiae
L major viab: inhibitors of Leishmania major promastigote growth; inhibition, % at 10 µM; actives 9% (n = 200,000); Leishmania major promastigotes, resazurin fluorescence viability; in the data active = inhibition above about 50%;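 also: promastigotes grown with compound for 44 hours at 28 °C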
ROMK primary: human ROMK K+ channel modulation, primary screen; Tet-inducible ROMK, thallium flux fluorescence; actives lie on both sides; B-score at 10 µM; actives 2% (n = 130,000); AID 1918;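 active = signal ratio slope over the read window, or its plate-corrected B-score, at least 3 SD from the plate mean, either direction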;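 also: B-score of the F/F0 ratio slope over 7 to 12 s after thallium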
Diaph inh CS: inhibits diaphorase or chemically oxidizes, flagging diaphorase assay artifacts | AID 1217 | diaphorase resazurin-to-resorufin fluorescence, NADH, 16 min; bacterial (C. kluyveri) enzyme, not human | inhibition, % at 20 µM | actives 0.69% (n = 190,000);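 active = primary screen inhibition at 20 µM above a set limit, cut at about 50% in these data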
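Assay system – diaphorase enzyme from Clostridium kluyveri · Amount – diaphorase 0.14 U/mL (working solution) · Times – reaction incubation of 16 min at room temperature · Controls – No-NADH positive control and DMSO neutral control · Signal – resorufin fluorescence 544/590 nm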
KCC2 secondary: KCC2 (human) modulation, secondary assay. shares compounds with Cl transport mod. HEK293-KCC2, thallium flux, FluoZin2 fluorescence; stronger effect = higher value. normalised thallium flux (F/F0 slope) at 10 µM. actives 15% (n = 3,700);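 active = thallium flux slope above the same plate's solvent-only control mean plus 3 SD; inconclusive = the two replicate wells disagree; inactive = no significant difference from solvent-only control wells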
KCC2 bumet counter: thallium flux persisting under bumetanide in KCC2 cells, counter-screen secondary assay; normalized thallium flux at 10 µM; shares compounds with Cl transport mod; HEK293-KCC2 + bumetanide/ouabain, thallium flux FluoZin2; stronger effect = higher value; actives 49% (n = 3,700);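 active = thallium entry rate above the same plate's blocked-transporter control wells by more than 3 SD; inconclusive = the two repeat wells disagree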;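 also: raw slope of fluorescence over initial fluorescence between 10 and 20 s after thallium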
KCC2 secondary2: KCC2 (human) modulation, second secondary assay. shares compounds with Cl transport mod. HEK293-KCC2, thallium flux FluoZin2 fluorescence; actives lie on both sides; F/F0 rise rate, 10–20 s post-thallium. normalized thallium flux at 10 µM. actives 23% (n = 3,700);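 active = thallium flux slope more than 3 SD above or below the plate's solvent-only control mean, mostly below; inconclusive = the two repeat wells disagreed; inactive = no significant shift from solvent-only controls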
HEK293 Tl flux: counter-screen for KCC2 modulators: effect in parental HEK293 cells | thallium flux rate (normalised fluorescence) at 10 µM | AID 1716 | actives 46% (n = 3,700) | shares compounds with Cl transport mod | thallium flux FluoZin2, ouabain; baseline-ratio fluorescence slope, 10–20 s after thallium;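 active = thallium flux rate significantly above the same plate's solvent-only control wells, beyond their mean plus 3 SD; inconclusive = the two replicate wells gave conflicting results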
KCC2 ouabain: KCC2 (human) modulation, ouabain retest. raw Tl+ flux slope (below DMSO = inhibition, above = activation) at 10 µM. HEK293-KCC2, thallium flux FluoZin2 fluorescence; bidirectional: low = inhibitor, high = activator. actives 48% (n = 3,700). shares compounds with Cl transport mod;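 active = thallium flux slope beyond 3 SD from same-plate DMSO control mean in most replicates, usually higher, sometimes lower; inconclusive = repeat tests gave conflicting results; inactive = no significant difference from controls in most replicates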;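 also: slope of initial-normalized fluorescence between seconds 10 and 20 after thallium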
HEK counter2: parental HEK flux effect, counter-screen 2 | shares compounds with Cl transport mod | HEK293 parental, thallium flux FluoZin-2 fluorescence slope | thallium flux slope at 10 µM | actives 33% (n = 3,700) | AID 1718;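 active = thallium flux slope above the same plate's solvent-control mean plus 3 SD in both duplicate wells; inconclusive = duplicate wells that disagreed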;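 also: run without ouabain in cells lacking the KCC2 cotransporter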
Of the large screens only hits and unclear results are named; the others gave an inactive call (follow-up assays come after a bar, where shown). This is a sample that favours compounds with a hit; in the whole collection about 12% have one here.

Cc1ccc(-c2ccnc(=S)[nH]2)cc1	Diaph inh CS 67 (no result: Cl transport mod) | KCC2 secondary 0.023 | KCC2 bumet counter 0.032 | KCC2 secondary2 0.041 | HEK293 Tl flux 0.033 | KCC2 ouabain 0.034 | HEK counter2 0.035
N#Cc1c(NC(=O)CSc2nc(N)cc(=O)[nH]2)sc2c1CCCCCC2	none (no result: Cl transport mod, ROMK primary) | KCC2 secondary inactive | KCC2 bumet counter inactive | KCC2 secondary2 0.0268 | HEK293 Tl flux inactive | KCC2 ouabain inconclusive | HEK counter2 inactive
COc1cccc(CNc2cc(CSc3ccc(Cl)cc3)nc(C)n2)c1	none (no result: Cl transport mod) | KCC2 secondary inactive | KCC2 bumet counter 0.0032 | KCC2 secondary2 inactive | HEK293 Tl flux inconclusive | KCC2 ouabain inactive | HEK counter2 inactive
CCCC(=O)Nc1cccc(-c2nc3ccccc3o2)c1	none (no result: Cl transport mod, ROMK primary)
COc1ccc(C)cc1NC(=O)CCCN1C(=S)NC(C)(C)CC1C (centres undefined)	none
CCc1[nH]nc(C(=O)N2CCCC(CCC(=O)N3CCN(c4ccccn4)CC3)C2)c1C (centres undefined)	none (no result: Cl transport mod)
Cc1ccccc1C(=O)NC(=S)Nc1ccc2[nH]c(=O)[nH]c2c1	none
O=[N+]([O-])c1ccc(Sc2cccc[n+]2[O-])c2nonc12	Cl transport mod 8.4 (no result: Diaph act CS, WT yeast gro inh, L major viab, ROMK primary, Diaph inh CS) | KCC2 secondary inactive | KCC2 bumet counter 0.023 | KCC2 secondary2 inactive | HEK293 Tl flux 0.015 | KCC2 ouabain inactive | HEK counter2 inconclusive
O=C(O)c1ccc(N2C(=O)CC(N3C(=O)/C(=C/c4ccc(Cl)cc4)SC3=S)C2=O)cc1 (centres undefined)	none (no result: Diaph act CS, WT yeast gro inh, L major viab, ROMK primary, Diaph inh CS)
CCOC(=O)C1(CCc2ccccc2)CCN(Cc2cccc3nccnc23)CC1	none
COc1ccc(N(C)S(=O)(=O)c2ccc(Cl)c(C(=O)NCCc3ccc(Cl)cc3)c2)cc1	Cl transport mod -6.1 | KCC2 secondary inactive | KCC2 bumet counter inactive | KCC2 secondary2 0.018 | HEK293 Tl flux 0.0054 | KCC2 ouabain 0.0095 | HEK counter2 inactive
Cc1ccc(C)n1NC(=O)c1ccccc1	Cl transport mod -5.8 (no result: ROMK primary) | KCC2 secondary inactive | KCC2 bumet counter inconclusive | KCC2 secondary2 inactive | HEK293 Tl flux inactive | KCC2 ouabain inactive | HEK counter2 inactive
CCOC(=O)C1CCCN(CCC(=O)Nc2ccc(C)cc2)C1 (centres undefined)	none (no result: ROMK primary)
COc1ccc(C2CC(c3ccccc3)Nc3nc(NS(C)(=O)=O)nn32)cc1 (centres undefined)	none (no result: Diaph act CS, WT yeast gro inh, L major viab, Diaph inh CS)
c1ccc(-c2ccc(-n3ccnc3)cc2)cc1	none (no result: Cl transport mod) | KCC2 secondary inactive | KCC2 bumet counter inactive | KCC2 secondary2 inconclusive | HEK293 Tl flux inactive | KCC2 ouabain 0.017 | HEK counter2 inactive
